Laboratory results reported in ChEMBL document CHEMBL1143367, “Therapeutic index of gramicidin S is strongly modulated by D-phenylalanine analogues at the beta-turn” (J Med Chem, 2009).
*1 amine or outer side, *2 acyl side, *3 side chain or, on linkers, in order; H or OH if unused. Where a SMILES comes first, the peptide text is derived from it. [ ]: non-standard residue; d: D form. X1 = O=C([C@H](N[*:1])C1c2ccccc2-c2ccccc21)[*:2]; d1Nal = N[C@H](Cc1cccc2ccccc12)C(=O)O; d2Nal = N[C@H](Cc1ccc2ccccc2c1)C(=O)O; dTic = O=C(O)[C@H]1Cc2ccccc2CN1; Orn = NCCC[C@H](N)C(=O)O

Columns and labels:
Details in all cases: defibrinated sheep red blood cells, read-out: TI
[1] = Therapeutic index, ratio of HC50 for defibrinated sheep RBC to MIC50 for colistin-resistant Acinetobacter baumannii 19606R
Summary of the method: (§1)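 TI is HC50/MIC50. For HC50, defibrinated sheep erythrocytes were washed in Hank's medium with 20 mM glucose (pH 7.2), held at 2 × 10^7 cells/mL, and incubated 4 h at 37 °C with peptide in triplicate. After centrifugation, hemoglobin release was read at 550 nm.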

[2] = Therapeutic index, ratio of HC50 for defibrinated sheep RBC to MIC50 for Staphylococcus aureus CECT 240; summary of the method: as §1
[3] = Therapeutic index, ratio of HC50 for defibrinated sheep RBC to MIC50 for Listeria monocytogenes CECT 4032; summary of the method: as §1

CC(C)C[C@@H]1NC(=O)[C@H](CCCN)NC(=O)[C@H](C(C)C)NC(=O)[C@@H]2CCCN2C(=O)[C@@H](C2c3ccccc3-c3ccccc32)NC(=O)[C@H](CC(C)C)NC(=O)[C@H](CCCN)NC(=O)[C@H](C(C)C)NC(=O)[C@@H]2CCCN2C(=O)[C@@H](C2c3ccccc3-c3ccccc32)NC1=O (cyclo(L[X1]PV[Orn]L[X1]PV[Orn]))
selectivity ratio [1]: > 0.1

CC(C)C[C@@H]1NC(=O)[C@H](CCCN)NC(=O)[C@H](C(C)C)NC(=O)[C@@H]2CCCN2C(=O)[C@@H](Cc2cccc3ccccc23)NC(=O)[C@H](CC(C)C)NC(=O)[C@H](CCCN)NC(=O)[C@H](C(C)C)NC(=O)[C@@H]2CCCN2C(=O)[C@@H](Cc2cccc3ccccc23)NC1=O (cyclo(L[d1Nal]PV[Orn]L[d1Nal]PV[Orn]))
selectivity ratio [1]: > 0.1

CC(C)C[C@@H]1NC(=O)[C@H](CCCN)NC(=O)[C@H](C(C)C)NC(=O)[C@@H]2CCCN2C(=O)[C@@H](Cc2ccc3ccccc3c2)NC(=O)[C@H](CC(C)C)NC(=O)[C@H](CCCN)NC(=O)[C@H](C(C)C)NC(=O)[C@@H]2CCCN2C(=O)[C@@H](Cc2ccc3ccccc3c2)NC1=O (cyclo(L[d2Nal]PV[Orn]L[d2Nal]PV[Orn]))
selectivity ratio [1]: > 0.2

CC(C)C[C@@H]1NC(=O)[C@H](CCCN)NC(=O)[C@H](C(C)C)NC(=O)[C@@H]2CCCN2C(=O)[C@H]2Cc3ccccc3CN2C(=O)[C@H](CC(C)C)NC(=O)[C@H](CCCN)NC(=O)[C@H](C(C)C)NC(=O)[C@@H]2CCCN2C(=O)[C@H]2Cc3ccccc3CN2C1=O (cyclo(L[dTic]PV[Orn]L[dTic]PV[Orn]))
selectivity ratio [2]: > 10.2 | selectivity ratio [3]: > 6
